In paper PMC3142331 (Molecular cell, 2011):

Assays:
[1] = tested on: Mce F367N; assay: fluorescence polarization binding; parameters: species or system mouse; details: pH 7.0, 23°C; versus wild-type
How it was run: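 N-terminally fluorescein-labelled 11-aa CTD peptide (phosphorylated at central Ser2 and Ser5) was titrated with increasing concentrations of E. coli-expressed recombinant Mce protein, wild-type or mutant. Polarization was read at 23°C, pH 7.0, and Kd was derived from the binding curves. Three independent experiments were run in triplicate; error is one standard deviation.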

[2] = target: Mce-V372Y/C383Y (Mus musculus, UniProt O55236, C383Y/V372Y); assay: fluorescence polarization binding; details: pH 7.0, 23°C
Chain of Mce-V372Y/C383Y (O55236 227-567 V372Y/C383Y): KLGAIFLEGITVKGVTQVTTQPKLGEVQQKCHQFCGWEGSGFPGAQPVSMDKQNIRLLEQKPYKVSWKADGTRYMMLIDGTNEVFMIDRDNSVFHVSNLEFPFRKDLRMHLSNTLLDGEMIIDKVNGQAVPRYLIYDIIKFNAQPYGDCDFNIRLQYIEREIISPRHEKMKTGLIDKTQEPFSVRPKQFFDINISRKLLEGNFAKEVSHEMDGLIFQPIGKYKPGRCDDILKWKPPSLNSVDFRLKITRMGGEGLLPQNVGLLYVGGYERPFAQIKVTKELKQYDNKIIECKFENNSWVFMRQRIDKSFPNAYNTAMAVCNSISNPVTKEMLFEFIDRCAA

C[C@@H](O)[C@H](NC(=O)[C@@H]1CCCN1C(=O)[C@H](CO)NC(=O)c1ccc2c(c1)C(=O)OC21c2ccc(O)cc2Oc2cc(O)ccc21)C(=O)N[C@@H](COP(=O)(O)O)C(=O)N1CCC[C@H]1C(=O)N[C@@H](CO)C(=O)N[C@@H](Cc1ccc(O)cc1)C(=O)N[C@@H](COP(=O)(O)O)C(=O)N1CCC[C@H]1C(=O)N[C@H](C(=O)N[C@@H](CO)C(=O)O)[C@@H](C)O [Fluor-S2P3T4S5PP6S7Y1S2PP3T4S5]
effect of mutation on binding [1]: No effect in binding was observed
increase in Kd compared to wild-type Mce [2]: 4 fold
